The nature of experiment [1]: RPL19A-GFP modulators, yeast TOR pathway, confirmation, cell-based, S. cerevisiae, flow cytometry, cherry picks, mother/daughter gates (AID 2270;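 active = GFP response below 50% of the DMSO control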). The following applies: S. cerevisiae RPL19A-GFP strain, 3 h, at 10 µM, stronger effect = lower value, 100 = same GFP as DMSO wells.
A short description of experiment [2]: LAP4-GFP expression modulators in yeast, confirmation, cell-based, cherry picks, flow cytometry, mother/daughter gates (AID 2271;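 active = GFP response above 150% of the DMSO control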;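 also: ratio of sample to DMSO plate mean so 100% equals DMSO level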). The following applies: S. cerevisiae LAP4-GFP strain, 3 h, at 10 µM, stronger effect = higher value, 100 means same as DMSO control. Put shortly: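 System – GFP-fusion yeast strain · Amount – 0.2 OD600 cells · Buffer or medium – SC growth medium · Dosing – single test-compound dose, 10 µM final · Schedule – 3 h treatment at 30 °C with rotation · Detection – GFP by flow cytometry · Read-out – per-gate (all, mother, daughter) GFP response vs DMSO · Benchmarks – positive rapamycin (400 ng/mL), negative DMSO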

Experiment [3] can be described thus: modulators of MEP2-GFP levels in yeast, confirmation, S. cerevisiae, flow cytometry GFP, cherry picks (AID 2272;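 active = GFP response above 150% of the DMSO control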;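 also: ratio of well signal to plate DMSO mean so 100% equals DMSO level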). Conditions: S. cerevisiae MEP2-GFP strain, 3 h, at 10 µM, stronger effect = higher value.
A short description of experiment [4]: AGP1-GFP expression modulators, hit retest, confirmation, cell-based, flow cytometry, S. cerevisiae, cherry picks (AID 2273).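 Also: median GFP channel fluorescence over the whole cell population gate.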 Conditions: S. cerevisiae AGP1-GFP strain, 3 h, at 10 µM.
Experiment [5] is described as follows: modulators of CIT2-GFP expression in yeast, confirmation, S. cerevisiae, GFP fusion, cherry picks, mother/daughter gates (AID 2274). The following applies: S. cerevisiae CIT2-GFP strain, flow cytometry, 3 h, at 10 µM, stronger effect = higher value.
Setting [6] is: measured here: daughter cell gate.
The mark [7] stands for this setting: measured here: mother cell gate.
Where [8] appears, read: measured here: daughter cell gate response.
Setting [9] is: measured here: mother cell gate response.

Each structure is given as a SMILES string. Active and inactive are the calls of the source.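 The calls were made as follows, unless noted: active = GFP response above 150% of the DMSO level; inconclusive = fewer than 70 events counted for a yeast strain; inactive = the rest.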

Take `CCN1C(=O)/C(=C\C(=O)c2cccs2)c2cc(Br)ccc21`: the GFP response vs DMSO is 97.6% (inactive) in experiment [1], 96.7% in experiment [1] (setting [6]), 97.2% in experiment [1] (setting [7]) and 104% (inactive) in experiment [3]. Also, the GFP response relative to DMSO is 144% (inactive) in experiment [2], 128% in experiment [2] (setting [8]) and 140% in experiment [2] (setting [9]). The GFP response, % of DMSO in experiment [4] was 94.5% (inactive); in experiment [5], 99.3% (inactive); in experiment [5] (setting [6]) it was 104%; in experiment [5] (setting [7]), 92.1%.

As for `Cc1ccc(/C=N/NC(=O)c2ccccn2)s1`, the GFP response vs DMSO in experiment [1] is 99.2% (inactive); in experiment [1] (setting [6]), 97.1%; in experiment [1] (setting [7]), 97%; in experiment [3] it was 101% (inactive). The results for the GFP response relative to DMSO in experiment [2], in experiment [2] (setting [8]) and in experiment [2] (setting [9]) were 99.5% (inactive), 95.9% and 99.4%, respectively. Moreover, the GFP response, % of DMSO in experiment [4] is 95.1% (inactive); in experiment [5], 94.4% (inactive); in experiment [5] (setting [6]) it was 93.8%; in experiment [5] (setting [7]), 94.4%.

Consider `Cc1nc(Sc2ccc(Br)cc2)c(C#N)c(C)c1[N+](=O)[O-]`, for which the GFP response vs DMSO in experiment [1] was 106% (inactive); in experiment [1] (setting [6]) it was 105%; in experiment [1] (setting [7]), 104%; in experiment [3] it was 101% (inactive). In addition, the values for the GFP response relative to DMSO in experiment [2], in experiment [2] (setting [8]) and in experiment [2] (setting [9]) were 98.2% (inactive), 97.5% and 98.4%, respectively. In addition, the GFP response, % of DMSO in experiment [4] is 96.1% (inactive); in experiment [5], 98.8% (inactive); in experiment [5] (setting [6]), 97.4%; in experiment [5] (setting [7]), 76%.

With `COc1ccc(-c2noc(-c3cccc(Cl)c3)n2)cc1OC`, the GFP response vs DMSO is 98% (inactive) in experiment [1], 97.3% in experiment [1] (setting [6]), 97.6% in experiment [1] (setting [7]) and 102% (inactive) in experiment [3]. Moreover, the GFP response relative to DMSO in experiment [2] was 102% (inactive); in experiment [2] (setting [8]) it was 101%; in experiment [2] (setting [9]), 101%. The GFP response, % of DMSO was 96.2% (inactive) in experiment [4], 99.3% (inactive) in experiment [5], 102% in experiment [5] (setting [6]) and 96.8% in experiment [5] (setting [7]).

Consider `NC(=O)C1CCN(C(=S)NCCc2ccccc2)CC1`, for which the GFP response vs DMSO in experiment [1] is 97.3% (inactive); in experiment [1] (setting [6]), 99.5%; in experiment [1] (setting [7]), 97.1%; in experiment [3] it was 99.3% (inactive). For the same compound, the results for the GFP response relative to DMSO in experiment [2], in experiment [2] (setting [8]) and in experiment [2] (setting [9]) were 91.8% (inactive), 91.3% and 93.4%, respectively. For the same compound, the GFP response, % of DMSO was 102% (inactive) in experiment [4], 101% (inactive) in experiment [5], 103% in experiment [5] (setting [6]) and 103% in experiment [5] (setting [7]).

For the compound `O=S(=O)(c1cccc(C(F)(F)F)c1)c1ccc(O)cn1`, the GFP response vs DMSO in experiment [1] was 98.8% (inactive); in experiment [1] (setting [6]), 99.4%; in experiment [1] (setting [7]), 98.5%; in experiment [3], 100% (inactive). In addition, the GFP response relative to DMSO in experiment [2] was 96.7% (inactive); in experiment [2] (setting [8]) it was 99.2%; in experiment [2] (setting [9]), 95.1%. For the same compound, the GFP response, % of DMSO in experiment [4] is 94.7% (inactive); in experiment [5], 104% (inactive); in experiment [5] (setting [6]), 106%; in experiment [5] (setting [7]) it was 103%.

With `COc1ccc(-c2cc(C(F)(F)F)nc(S(C)(=O)=O)n2)cc1`, the GFP response vs DMSO in experiment [1] was 102% (inactive); in experiment [1] (setting [6]), 104%; in experiment [1] (setting [7]) it was 96.1%; in experiment [3] it was 130% (inactive). Besides, the GFP response relative to DMSO in experiment [2] is 136% (inactive); in experiment [2] (setting [8]), 134%; in experiment [2] (setting [9]), 133%. Moreover, the GFP response, % of DMSO is 116% (inactive) in experiment [4], 95.2% (inactive) in experiment [5], 98.1% in experiment [5] (setting [6]) and 86.9% in experiment [5] (setting [7]).

As to `O=c1cc(-c2c(F)c(F)c(F)c(F)c2F)oc2c(F)c(F)c(F)c(F)c12`, the GFP response vs DMSO in experiment [1] was 105% (inactive); in experiment [1] (setting [6]), 101%; in experiment [1] (setting [7]) it was 101%; in experiment [3] it was 131% (inactive). For the same compound, the GFP response relative to DMSO in experiment [2] is 145% (inactive); in experiment [2] (setting [8]), 120%; in experiment [2] (setting [9]), 145%. The GFP response, % of DMSO in experiment [4] is 113% (inactive); in experiment [5] it was 132% (inactive); in experiment [5] (setting [6]), 119%; in experiment [5] (setting [7]), 118%.

On to `COc1ccc2cc(-c3cc(C(=O)O)c4ccccc4n3)ccc2c1`, for which the GFP response vs DMSO in experiment [1] is 98.6% (inactive); in experiment [1] (setting [6]), 95.9%; in experiment [1] (setting [7]) it was 98.2%; in experiment [3], 107% (inactive). Moreover, the GFP response relative to DMSO is 99.8% (inactive) in experiment [2], 100% in experiment [2] (setting [8]) and 101% in experiment [2] (setting [9]). Also, the GFP response, % of DMSO in experiment [4] is 96.5% (inactive); in experiment [5] it was 145% (inactive); in experiment [5] (setting [6]) it was 128%; in experiment [5] (setting [7]), 152%.

For the compound `COc1ccc(C2CC(c3ccccc3)=NN2S(=O)(=O)c2ccc(C)cc2)c(OC)c1` (stereo unspecified), the GFP response vs DMSO in experiment [1] was 102% (inactive); in experiment [1] (setting [6]), 98.8%; in experiment [1] (setting [7]), 100%; in experiment [3], 103% (inactive). Besides, the values for the GFP response relative to DMSO in experiment [2], in experiment [2] (setting [8]) and in experiment [2] (setting [9]) were 102% (inactive), 99.1% and 104%, respectively. Moreover, the GFP response, % of DMSO was 101% (inactive) in experiment [4], 102% (inactive) in experiment [5], 99.2% in experiment [5] (setting [6]) and 99.3% in experiment [5] (setting [7]).

Take `CCn1c(=O)c(C(=O)NCCCO)c(O)c2ccccc21`: the GFP response vs DMSO in experiment [1] is 102% (inactive); in experiment [1] (setting [6]) it was 101%; in experiment [1] (setting [7]) it was 102%; in experiment [3], 114% (inactive). Besides, the GFP response relative to DMSO in experiment [2] was 111% (inactive); in experiment [2] (setting [8]), 111%; in experiment [2] (setting [9]) it was 112%. Besides, the GFP response, % of DMSO in experiment [4] was 99.1% (inactive); in experiment [5], 106% (inactive); in experiment [5] (setting [6]) it was 105%; in experiment [5] (setting [7]), 107%.

Consider `COc1cccc(/C=N/NC(=O)CCC(=O)Nc2ccc(Br)cc2)c1`, for which the GFP response vs DMSO in experiment [1] is 98.9% (inactive); in experiment [1] (setting [6]), 100%; in experiment [1] (setting [7]), 98%; in experiment [3], 108% (inactive). The GFP response relative to DMSO in experiment [2] is 90.6% (inactive); in experiment [2] (setting [8]) it was 92.9%; in experiment [2] (setting [9]) it was 90.3%. In addition, the GFP response, % of DMSO in experiment [4] was 100% (inactive); in experiment [5], 98.6% (inactive); in experiment [5] (setting [6]), 101%; in experiment [5] (setting [7]), 99.3%.

For `COc1ccc(N2C(=O)C(Cl)=C(Oc3cccc(OC)c3)C2=O)cc1`, the GFP response vs DMSO is 90.9% (inactive) in experiment [1], 76.4% in experiment [1] (setting [6]), 79.9% in experiment [1] (setting [7]) and 105% (inactive) in experiment [3]. Moreover, the GFP response relative to DMSO in experiment [2] is 218% (active); in experiment [2] (setting [8]) it was 203%; in experiment [2] (setting [9]), 227%. Besides, the GFP response, % of DMSO was 110% (inactive) in experiment [4], 98.4% (inactive) in experiment [5], 93.7% in experiment [5] (setting [6]) and 80.8% in experiment [5] (setting [7]).

Consider `NC1=NC(=O)C(CC(=O)c2ccc(Cl)cc2)S1` (stereo unspecified), for which the GFP response vs DMSO in experiment [1] is 99.9% (inactive); in experiment [1] (setting [6]), 100%; in experiment [1] (setting [7]), 99.8%; in experiment [3], 102% (inactive). For the same compound, the GFP response relative to DMSO in experiment [2] was 106% (inactive); in experiment [2] (setting [8]), 99.3%; in experiment [2] (setting [9]), 107%. Further, the GFP response, % of DMSO in experiment [4] was 96.7% (inactive); in experiment [5], 96.4% (inactive); in experiment [5] (setting [6]), 96.4%; in experiment [5] (setting [7]), 94.5%.

With `N#C/C(C(=O)Nc1ccc(Cl)cc1)=C(/S)Nc1ccccc1`, the GFP response vs DMSO was 98.8% (inactive) in experiment [1], 98.9% in experiment [1] (setting [6]), 99.3% in experiment [1] (setting [7]) and 101% (inactive) in experiment [3]. Besides, the GFP response relative to DMSO in experiment [2] was 105% (inactive); in experiment [2] (setting [8]) it was 104%; in experiment [2] (setting [9]), 104%. Also, the GFP response, % of DMSO in experiment [4] is 100% (inactive); in experiment [5], 105% (inactive); in experiment [5] (setting [6]), 105%; in experiment [5] (setting [7]), 105%.

Take `CCN(CC(O)Cn1c2ccccc2c2ccccc21)S(=O)(=O)c1ccc(F)cc1` (stereo unspecified): the GFP response vs DMSO is 96% (inactive) in experiment [1], 96.5% in experiment [1] (setting [6]), 96.7% in experiment [1] (setting [7]) and 97.5% (inactive) in experiment [3]. Moreover, the GFP response relative to DMSO is 108% (inactive) in experiment [2], 107% in experiment [2] (setting [8]) and 108% in experiment [2] (setting [9]). For the same compound, the GFP response, % of DMSO in experiment [4] is 95.8% (inactive); in experiment [5], 96.4% (inactive); in experiment [5] (setting [6]) it was 96.4%; in experiment [5] (setting [7]), 94.5%.

The values are drawn from PubChem BioAssay.
